Data taken from paper PMC8719016 (iScience, 2021).
One block for each molecule: values may come before it. Peptide text beside a SMILES is read from it.

Key:
[1] = tested on: A. baumannii AB5075; assay: Isolation of resistant mutants by subinhibitory serial passage; format: cell-based, Acinetobacter baumannii; settings: subinhibitory serial passage in liquid media over two weeks
[2] = MBC of β-AMPs with and without 40% human serum; format: cell-based; settings: MH vs MH with 40% human serum; strain not given
In short: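 Broth microdilution is run in MH with or without human serum, which is added to the cell suspension at twice the final level. Test compound is taken from 256 µg/mL through 2-fold serial dilutions in triplicate, with 5 × 10^5 cells/mL final, for 18–24 h at 37°C. 5 µL per well is plated on LB agar for 18 h at 37°C. MBC is the lowest concentration with zero growth, median of triplicates.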

[3] = tested on: E. coli KS272, HM130 and HM130 with trypsin protease; assay: MBC with and without protease activity; format: cell-based, Escherichia coli; settings: KS272, HM130, HM130 with 160 ng/mL trypsin protease, MH media
In short: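 E. coli KS272 (parent) and HM130 (cell envelope proteases deleted) are grown overnight at 37°C. Trypsin, where used, is added to the diluted cells at twice the final concentration. Test compound is taken from 256 µg/mL through 2-fold serial dilutions in triplicate, 5 × 10^5 cells/mL final, for 18–24 h at 37°C.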

[4] = tested on: A. baumannii AB5075 knockout or overexpression strains; assay: MIC against knockout or overexpression strains of upregulated genes; format: cell-based, Acinetobacter baumannii; settings: all the upregulated genes tested (Table S1: fold change MIC 1 for each)
In short: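 Genes for overexpression are cloned via EcoRI/SalI into pMMBEH67 TetR, electroporated into AB5075 and selected on LB with 10 µg/mL tetracycline. […] The MIC is the lowest concentration with no visible growth, by eye, median of triplicates.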

[5] = tested on: human red blood cells; assay: Hemolysis; format: cell-based; settings: 2-fold serial dilutions, compared with 1% Triton X-100 (100%); n = 3
[6] = Solubility in water; format: physicochemical; settings: lyophilized peptides resuspended in water at 10 mg/mL
[7] = tested on: human red blood cells; settings: ref Edwards et al., 2016; cited from earlier work

Molecule: CC[C@H](C)[C@H](NC(=O)[C@H](CCCCN)NC(=O)[C@@H](NC(=O)[C@H](CC(N)=O)NC(=O)[C@H](C)NC(=O)[C@H](CCCNC(=N)N)NC(=O)[C@H](CCCNC(=N)N)NC(=O)[C@H](CC(N)=O)NC(=O)[C@H](CCCNC(=N)N)NC(=O)[C@H](CCCNC(=N)N)NC(=O)[C@H](C)NC(=O)[C@@H](NC(=O)[C@H](CO)NC(=O)[C@@H](NC(=O)[C@@H](NC(=O)[C@H](CS)NC(=O)[C@H](CCCCN)NC(=O)[C@@H](N)CCCNC(=N)N)C(C)C)[C@@H](C)CC)C(C)C)[C@@H](C)CC)C(=O)N[C@@H](CC(C)C)C(=O)N[C@@H](CS)C(=O)N[C@@H](CC(N)=O)C(N)=O [Symbah-1] (H-RKCVISVARRNRRANIKILCN-NH2; N-terminus assumed)
Isolation of resistant mutants [1]: no isolates with improved resistance
Loss of activity (MBC) when 40% human serum was added [2]: 8 fold
Change of MBC under each of the conditions tested [3]: ≤ 2 fold
Effect of gene knockout or overexpression on MIC [4]: no clear effect on MIC
Percent hemolysis of serial dilutions [5]: very low hemolysis relative to protegrin-1 and tachyplesin-1

Solubility in water [6]: insoluble in water
Molecule: RKCVILCAR-NRRA-CVILCR [SBH-19]

Molecule: GSKKPVPIIYCNRRTGKCQRM (disulfide) [Thanatin]
Hemolysis previously reported [7]: very low hemolysis

Molecule: RGGRLCYCRRRFCVCVGR--- (bicyclic or more) [protegrin-1, reference compound]
Loss of activity (MBC) when 40% human serum was added [2]: no change
